{"source": "ChEMBL document CHEMBL1144251", "about": "“IKCa-channel blockers. Part 2: discovery of cyclohexadienes” (Bioorg Med Chem Lett, 2005)"}
{"assay": "Inhibitory concentration against rat Calcium-activated potassium channel (IKca)", "outline": "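IC50 taken as the mean of at least two separate experiments, each run in triplicate.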", "units": {"IC50": "nM"}}
{"smiles": "COC(=O)C1=C(C)CC(C)=C(C(=O)OC)C1c1cc(Cl)cc(Cl)c1", "IC50": 100}
{"smiles": "COC(=O)C1=C(C)CC2=C(C(=O)OC2)C1c1ccc(Cl)c(C(F)(F)F)c1", "note": "(stereo not given)", "IC50": 8}
{"smiles": "COC(=O)C1=C(C)CC(C)=C(C(=O)OC)C1C1CCCCC1", "IC50": "> 1000"}
{"smiles": "COC(=O)C1=C(C)CC(C)=C(C(=O)OC)C1c1ccc(Cl)c(C(F)(F)F)c1", "IC50": 1.5}
{"smiles": "CNC1=C(C(=O)OC)C(c2cccc(Cl)c2Cl)C2=C(COC2=O)C1", "note": "(stereo not given)", "IC50": 400}
{"smiles": "CCO/C(O)=C1/C(=O)CC2=C(C(=O)OC2)C1c1ccccc1Cl", "note": "(stereo not given)", "IC50": 200}
{"smiles": "COC(=O)C1=C(C)CC(C)=C(C(=O)O)C1c1ccc(Cl)c(C(F)(F)F)c1", "note": "(stereo not given)", "IC50": "> 1000"}
{"smiles": "COC(=O)C1=C(C)CC(C)=C(C(=O)OC)C1c1cccnc1", "IC50": "> 1000"}
{"smiles": "CNC1=C(C(=O)OC)C(c2cccc([N+](=O)[O-])c2)C(C(=O)OC)=C(C)C1", "note": "(stereo not given)", "IC50": 25}
{"smiles": "CNC1=C(C(=O)OC)C(c2ccc([N+](=O)[O-])cc2)C(C(=O)OC)=C(C)C1", "note": "(stereo not given)", "IC50": 20}
{"smiles": "CNC1=C(C(=O)OC)C(c2cccc([N+](=O)[O-])c2)C2=C(COC2=O)C1", "note": "(stereo not given)", "IC50": 200}
{"smiles": "COC(=O)C1=C(C)CC(C)=C(C(=O)OC(C)(C)C)C1c1ccc(Cl)c(C(F)(F)F)c1", "note": "(stereo not given)", "IC50": "> 1000"}
{"smiles": "CNC1=C(C(=O)OC)C(c2ccc(C(F)(F)F)cc2)C(C(=O)OC)=C(C)C1", "note": "(stereo not given)", "IC50": 200}
{"smiles": "CCO/C(O)=C1/C(=O)CC2=C(C(=O)OC2)C1c1ccc(Cl)c(C(F)(F)F)c1", "note": "(stereo not given)", "IC50": 40}
{"smiles": "COC(=O)C1=C(C)CC(C)=C(C(N)=O)C1c1ccc(Cl)c(C(F)(F)F)c1", "note": "(stereo not given)", "IC50": 30}
